In brackets after ≈: the same amount, converted by molar mass.
What was measured:
[1] = system: KB; experiment: Growth inhibition of human KB cells by MTT method; type: functional, cell-based
Outline: (§1)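 IC50 taken from the dose-response curve; AraC run alongside as positive control.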

[2] = system: CCRF-HSB-2; experiment: Growth inhibition of human CCRF-HSB-2 cells by MTT method; type: functional, cell-based; outline: as §1

Structure (SMILES): CCn1c2nc(-c3ccccc3)nc(=O)c-2c(NCc2ccccc2)c2cc(C)ccc21
- IC50 [1]: 17.2 µg/mL (≈ 40.9 µM)
- IC50 [2]: 6.9 µg/mL (≈ 16.4 µM)

Structure (SMILES): CCCNc1c2c(=O)nc(-c3ccccc3)nc-2n(C)c2ccccc12
- IC50 [1]: 18 µg/mL (≈ 52.3 µM)
- IC50 [2]: > 100 µg/mL

Structure (SMILES): CCCCNc1c2c(=O)nc(-c3ccccc3)nc-2n(C)c2ccccc12
- IC50 [1]: 6.6 µg/mL (≈ 18.4 µM)
- IC50 [2]: 4.7 µg/mL (≈ 13.1 µM)

Structure (SMILES): CCCCCCCCNc1c2c(=O)nc(-c3ccccc3)nc-2n(C)c2ccccc12
- IC50 [1]: 32.9 µg/mL (≈ 79.4 µM)
- IC50 [2]: > 100 µg/mL

Structure (SMILES): CCCCCCCCNc1c2c(=O)nc(-c3ccccc3)nc-2n(C)c2ccc(C)cc12
- IC50 [1]: 4.7 µg/mL (≈ 11 µM)
- IC50 [2]: 8.6 µg/mL (≈ 20.1 µM)

Structure (SMILES): CCCCNc1c2c(=O)nc(-c3ccccc3)nc-2n(CC)c2ccc(C)cc12
- IC50 [1]: 8.6 µg/mL (≈ 22.3 µM)
- IC50 [2]: 8.9 µg/mL (≈ 23 µM)

Structure (SMILES): CCCCCCCCNc1c2c(=O)nc(-c3ccccc3)nc-2n(CC)c2ccc(C)cc12
- IC50 [1]: 2 µg/mL (≈ 4.52 µM)
- IC50 [2]: 5.7 µg/mL (≈ 12.9 µM)

Structure (SMILES): Cc1ccc(Nc2c3c(=O)nc(-c4ccccc4)nc-3n(C)c3ccccc23)cc1C
- IC50 [1]: 1.6 µg/mL (≈ 3.94 µM)
- IC50 [2]: 0.75 µg/mL (≈ 1.85 µM)

Structure (SMILES): Cc1ccc(Nc2c3c(=O)nc(-c4ccccc4)nc-3n(C)c3ccccc23)cc1
- IC50 [1]: 1.8 µg/mL (≈ 4.59 µM)
- IC50 [2]: 1.1 µg/mL (≈ 2.8 µM)

Structure (SMILES): CCCCNc1c2c(=O)nc(-c3ccccc3)nc-2n(CC)c2ccccc12
- IC50 [1]: 7.6 µg/mL (≈ 20.4 µM)
- IC50 [2]: 8.3 µg/mL (≈ 22.3 µM)

Structure (SMILES): CCCCCCCCNc1c2c(=O)nc(-c3ccccc3)nc-2n(CC)c2ccccc12
- IC50 [1]: 12 µg/mL (≈ 28 µM)
- IC50 [2]: 20.4 µg/mL (≈ 47.6 µM)

Structure (SMILES): CCn1c2nc(-c3ccccc3)nc(=O)c-2c(NCCc2ccccc2)c2ccccc21
- IC50 [1]: 53.4 µg/mL (≈ 127 µM)
- IC50 [2]: 63.3 µg/mL (≈ 151 µM)

Structure (SMILES): CCCCNc1c2c(=O)nc(-c3ccccc3)nc-2n(C)c2ccc(C)cc12
- IC50 [1]: 2.7 µg/mL (≈ 7.25 µM)
- IC50 [2]: 2.1 µg/mL (≈ 5.64 µM)

Structure (SMILES): COC(=O)c1ccccc1Nc1c2c(=O)nc(-c3ccccc3)nc-2n(C)c2ccccc12
- IC50 [1]: > 100 µg/mL
- IC50 [2]: > 100 µg/mL

Structure (SMILES): Cn1c2nc(-c3ccccc3)nc(=O)c-2c(NCCc2ccccc2)c2ccccc21
- IC50 [1]: 22 µg/mL (≈ 54.1 µM)
- IC50 [2]: 17.7 µg/mL (≈ 43.5 µM)

Structure (SMILES): Cn1c2nc(-c3ccccc3)nc(=O)c-2c(NCc2ccccc2)c2ccccc21
- IC50 [1]: 66.9 µg/mL (≈ 170 µM)
- IC50 [2]: > 100 µg/mL

Structure (SMILES): CCn1c2nc(-c3ccccc3)nc(=O)c-2c(NCc2ccccc2)c2ccccc21
- IC50 [1]: 4.7 µg/mL (≈ 11.6 µM)
- IC50 [2]: 6.1 µg/mL (≈ 15 µM)

Structure (SMILES): Nc1ccn([C@@H]2O[C@H](CO)[C@@H](O)[C@@H]2O)c(=O)n1 [CYTARABINE]
- IC50 [1]: 0.42 µg/mL (≈ 1.73 µM)
- IC50 [2]: 0.017 µg/mL (≈ 0.0699 µM)
